Values after ≈ are worked out from the molar mass of the structure shown. Active and inactive are the calls of the source. The rule behind the calls is not given here.
Assays:
[1] = Anticancer activity against human DU145 cells assessed as cell viability after 48 hrs by MTT assay; format: functional, cell-based; conditions: DU-145, 48 h
Method in brief: (§1)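 MTT cytotoxicity assay in human DU-145 prostate, MCF-7 breast and HeLa cervical cancer cell lines. Doxorubicin was the reference drug.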

[2] = tested on: Bacillus cereus; assay: Bactericidal activity against Bacillus cereus ATCC 14579 after 24 hrs; format: functional; conditions: for MBC: ATCC 14579, 24 h, read-out: MBC99.9
Method in brief: (§2)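 MBC determined by a standard MBC protocol alongside the MIC, with values in µg/mL. Gentamycin sulfate and ampicillin were the references.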

[3] = tested on: Proteus vulgaris; assay: Bactericidal activity against Proteus vulgaris ATCC 13315 after 24 hrs; format: functional; conditions: for MBC: ATCC 13315, 24 h, read-out: MBC99.9; method in brief: as §2
[4] = tested on: Proteus vulgaris; assay: Antibacterial activity against Proteus vulgaris ATCC 13315 after 24 hrs by microtiter plate method; format: functional
Method in brief: (§3)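 Test concentrations reported in µg/mL. Gentamycin sulfate and ampicillin were the reference drugs.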

[5] = tested on: Klebsiella pneumoniae; assay: Bactericidal activity against Klebsiella pneumoniae ATCC 43816 after 24 hrs; format: functional; conditions: for MBC: ATCC 43816, 24 h, read-out: MBC99.9; method in brief: as §2
[6] = tested on: Staphylococcus aureus; assay: Antibacterial activity against methicillin-resistant Staphylococcus aureus NCTC 13616 after 24 hrs by microtiter plate method; format: functional
[7] = tested on: Staphylococcus aureus; assay: Bactericidal activity against methicillin-resistant Staphylococcus aureus NCTC 13616 after 24 hrs; format: functional; conditions: for MBC: NCTC 13616, 24 h, read-out: MBC99.9
Method in brief: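 MBC determined by a standard MBC protocol run alongside the MIC determination. Gentamycin sulfate and ampicillin served as reference drugs.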

[8] = tested on: Bacillus spizizenii; assay: Bactericidal activity against Bacillus subtilis ATCC 6633 after 24 hrs; format: functional; conditions: for MBC: ATCC 6633, 24 h, read-out: MBC99.9; method in brief: as §2
[9] = tested on: Bacillus spizizenii; assay: Antibacterial activity against Bacillus subtilis ATCC 6633 assessed as growth inhibition at 100 ug/ml after 24 hrs by agar well diffusion method; format: functional, organism-based
Method in brief: (§4)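 Agar well diffusion. Compounds were tested at 10, 20, 100, 200 and 300 µg/mL, and the zone of inhibition was measured in mm. Gentamycin sulfate was the reference drug.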

[10] = tested on: HeLa; assay: Anticancer activity against human HeLa cells assessed as cell viability after 48 hrs by MTT assay; format: functional, cell-based; method in brief: as §1
[11] = tested on: Staphylococcus aureus; assay: Antibacterial activity against methicillin-resistant Staphylococcus aureus NCTC 13616 assessed as growth inhibition at 100 ug/ml after 24 hrs by agar well diffusion method; format: functional, organism-based
Method in brief: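 Agar well diffusion assay with compounds applied to wells at several concentrations, including the 100 level reported here. The zone of inhibition was measured in mm. Gentamycin sulfate was the standard drug.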

[12] = tested on: Bacillus spizizenii; assay: Antibacterial activity against Bacillus subtilis ATCC 6633 after 24 hrs by microtiter plate method; format: functional; method in brief: as §3
[13] = tested on: Bacillus cereus; assay: Antibacterial activity against Bacillus cereus ATCC 14579 after 24 hrs by microtiter plate method; format: functional; method in brief: as §3
[14] = tested on: Bacillus cereus; assay: Antibacterial activity against Bacillus cereus ATCC 14579 assessed as growth inhibition at 100 ug/ml after 24 hrs by agar well diffusion method; format: functional; method in brief: as §4
[15] = tested on: Klebsiella pneumoniae; assay: Antibacterial activity against Klebsiella pneumoniae ATCC 43816 after 24 hrs by microtiter plate method; format: functional; method in brief: as §3
[16] = tested on: Escherichia coli; assay: Antibacterial activity against Escherichia coli ATCC 8739 after 24 hrs by microtiter plate method; format: functional; method in brief: as §3
[17] = tested on: Escherichia coli; assay: Bactericidal activity against Escherichia coli ATCC 8739 after 24 hrs; format: functional; conditions: for MBC: ATCC 8739, 24 h, read-out: MBC99.9; method in brief: as §2
[18] = tested on: MCF7; assay: Anticancer activity against human MCF7 cells assessed as cell viability after 48 hrs by MTT assay; format: functional, cell-based; conditions: MCF7, 48 h; method in brief: as §1
[19] = target: T1, Cytochrome P450 2A6 (Homo sapiens, UniProt P11509); assay: Inhibition of human microsomal CYP2A6; format: ADME
T1 sequence (P11509 whole entry): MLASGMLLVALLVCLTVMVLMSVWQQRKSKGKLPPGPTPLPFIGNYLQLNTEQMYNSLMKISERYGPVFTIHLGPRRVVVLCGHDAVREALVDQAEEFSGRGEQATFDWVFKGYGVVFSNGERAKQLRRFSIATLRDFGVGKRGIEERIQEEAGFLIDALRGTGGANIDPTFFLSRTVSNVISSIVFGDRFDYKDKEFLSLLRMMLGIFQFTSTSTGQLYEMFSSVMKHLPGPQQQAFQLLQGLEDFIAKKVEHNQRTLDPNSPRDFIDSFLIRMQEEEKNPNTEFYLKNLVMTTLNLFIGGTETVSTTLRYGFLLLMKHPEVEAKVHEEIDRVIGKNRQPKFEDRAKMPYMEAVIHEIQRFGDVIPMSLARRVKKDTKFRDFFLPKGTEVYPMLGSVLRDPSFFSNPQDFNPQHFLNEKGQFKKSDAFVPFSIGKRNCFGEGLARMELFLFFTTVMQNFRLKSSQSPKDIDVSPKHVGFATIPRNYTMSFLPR

[20] = n-Octanol-phosphate buffer partition coefficient, log P of the compound at pH 7.4 after 30 mins by shake flask method; format: physicochemical
Method in brief: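 Shake-flask partition between n-octanol and 50 mM phosphate buffer, pH 7.4. P calculated and expressed as logP.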

[21] = tested on: Escherichia coli; assay: Antibacterial activity against Escherichia coli ATCC 8739 assessed as growth inhibition at 100 ug/ml after 24 hrs by agar well diffusion method; format: functional; method in brief: as §4
[22] = tested on: Proteus vulgaris; assay: Antibacterial activity against Proteus vulgaris ATCC 13315 assessed as growth inhibition at 100 ug/ml after 24 hrs by agar well diffusion method; format: functional; method in brief: as §4
[23] = tested on: Klebsiella pneumoniae; assay: Antibacterial activity against Klebsiella pneumoniae ATCC 43816 assessed as growth inhibition at 100 ug/ml after 24 hrs by agar well diffusion method; format: functional; method in brief: as §4

| Molecule | IC50 [1] | MBC [2] | MBC [3] | MIC ([4]; ATCC 13315, 24 h) | MBC [5] | MIC ([6]; NCTC 13616, 24 h) | MBC [7] | MBC [8] | growth inhibition (GI) [9] | IC50 [10] | growth inhibition (GI) [11] | MIC ([12]; ATCC 6633, 24 h) | MIC ([13]; ATCC 14579, 24 h) | growth inhibition (GI) [14] | MIC ([15]; ATCC 43816, 24 h) | MIC ([16]; ATCC 8739, 24 h) | MBC [17] | IC50 [18] | Ki [19] | further results |
| --- | --- | --- | --- | --- | --- | --- | --- | --- | --- | --- | --- | --- | --- | --- | --- | --- | --- | --- | --- | --- |
| O=Cc1cn(-c2nc(-c3cc4cc(Cl)cc(Cl)c4oc3=O)cs2)nc1-c1ccc(Cl)cc1 | 30.9 µM | 220 µg/mL (≈ 438 µM) | 225 µg/mL (≈ 448 µM) | 113 µg/mL (≈ 225 µM) | 155 µg/mL (≈ 308 µM) | 112 µg/mL (≈ 224 µM) | 225 µg/mL (≈ 448 µM) | 165 µg/mL (≈ 328 µM) | Active | 10.3 µM | Active | 111 µg/mL (≈ 220 µM) | 112 µg/mL (≈ 223 µM) | Active | 105 µg/mL (≈ 209 µM) | 111 µg/mL (≈ 221 µM) | 220 µg/mL (≈ 438 µM) | 21.7 µM | 2.7 nM | logD at 0.5 h [20]: 3 |
| GENTAMICIN |  |  |  |  |  |  |  |  |  |  |  |  |  |  |  |  |  |  |  | MBC99.9 [2]: 22 µg/mL; MBC99.9 [3]: 8 µg/mL; MIC [4]: 4 µg/mL; MBC99.9 [5]: 16 µg/mL; MIC [6]: 22 µg/mL; MBC99.9 [7]: 50 µg/mL; MBC99.9 [8]: 80 µg/mL; MIC [12]: 45 µg/mL; MIC [13]: 10 µg/mL; MIC [15]: 4 µg/mL; MIC [16]: 2 µg/mL; MBC99.9 [17]: 8 µg/mL |
| COc1cccc2cc(-c3csc(-n4cc(C=O)c(-c5ccc(Cl)cc5)n4)n3)c(=O)oc12 | 38.2 µM | 250 µg/mL (≈ 539 µM) | 260 µg/mL (≈ 560 µM) | 132 µg/mL (≈ 285 µM) | 260 µg/mL (≈ 560 µM) | 139 µg/mL (≈ 300 µM) | 275 µg/mL (≈ 593 µM) | 260 µg/mL (≈ 560 µM) | Active | 41.9 µM | Active | 133 µg/mL (≈ 286 µM) | 126 µg/mL (≈ 272 µM) | Active | 129 µg/mL (≈ 278 µM) | 125 µg/mL (≈ 270 µM) | 185 µg/mL (≈ 399 µM) | 71.7 µM | 3.27 nM | growth inhibition (GI) [21]: Active; growth inhibition (GI) [22]: Active; growth inhibition (GI) [23]: Active |
| O=Cc1cn(-c2nc(-c3cc4c(ccc5ccccc54)oc3=O)cs2)nc1-c1ccccc1 | 11.9 µM | 275 µg/mL (≈ 612 µM) | 300 µg/mL (≈ 667 µM) | 150 µg/mL (≈ 334 µM) | 225 µg/mL (≈ 501 µM) | 135 µg/mL (≈ 300 µM) | 270 µg/mL (≈ 601 µM) | 240 µg/mL (≈ 534 µM) |  | 13.1 µM |  | 123 µg/mL (≈ 273 µM) | 139 µg/mL (≈ 309 µM) |  | 150 µg/mL (≈ 334 µM) | 133 µg/mL (≈ 295 µM) | 260 µg/mL (≈ 578 µM) | 39.5 µM | 0.057 nM | logD at 0.5 h [20]: 3.54 |
| O=Cc1cn(-c2nc(-c3cc4cc(Cl)ccc4oc3=O)cs2)nc1-c1ccccc1 | > 100 µM | 275 µg/mL (≈ 634 µM) | 260 µg/mL (≈ 599 µM) | 130 µg/mL (≈ 300 µM) | 190 µg/mL (≈ 438 µM) | 150 µg/mL (≈ 346 µM) | 300 µg/mL (≈ 691 µM) | 190 µg/mL (≈ 438 µM) |  | 12.8 µM | inactive | 130 µg/mL (≈ 298 µM) | 139 µg/mL (≈ 319 µM) |  | 129 µg/mL (≈ 297 µM) | 135 µg/mL (≈ 310 µM) | 265 µg/mL (≈ 611 µM) | > 100 µM | 2.58 nM |  |
| Cc1ccc(-c2nn(-c3nc(-c4cc5cc(Br)ccc5oc4=O)cs3)cc2C=O)cc1 | 20.9 µM | 250 µg/mL (≈ 508 µM) | 240 µg/mL (≈ 487 µM) | 122 µg/mL (≈ 247 µM) | 250 µg/mL (≈ 508 µM) | 138 µg/mL (≈ 280 µM) | 275 µg/mL (≈ 559 µM) | 250 µg/mL (≈ 508 µM) | Active | 14.1 µM | Active | 125 µg/mL (≈ 254 µM) | 126 µg/mL (≈ 256 µM) | Active | 124 µg/mL (≈ 252 µM) | 135 µg/mL (≈ 273 µM) | 270 µg/mL (≈ 548 µM) | 35.2 µM | 1.54 nM | growth inhibition (GI) [21]: Active; growth inhibition (GI) [22]: Active; growth inhibition (GI) [23]: Active |
| COc1cccc2c1C(=O)c1c(O)c3c(c(O)c1C2=O)C[C@@](O)(C(=O)CO)C[C@@H]3O[C@H]1C[C@H](N)[C@H](O)[C@H](C)O1 [DOXORUBICIN] | 2.49 µM |  |  |  |  |  |  |  |  | 3.92 µM |  |  |  |  |  |  |  |  |  |  |

— ChEMBL document CHEMBL3739273, “Synthesis, biological activity evaluation and molecular docking studies of novel coumarin substituted thiazolyl-3-aryl-pyrazole-4-carbaldehydes” (Bioorg Med Chem Lett, 2015)
